# Compound activity: PubChem, Broad Institute
# PGC1a Ac signal = raises PGC1a acetylation signal in U2OS cells. U2OS PGC1a acetylation AlphaScreen, overnight. actives 0.21% (n = 350,000). activation, % at 15.6 µM;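 active means every replicate reaching activation of at least 50%, whatever the mean replicate activation; inconclusive means replicates that disagree or another doubt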;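 further: hits raise the AlphaScreen acetylation signal above neutral controls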
#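 System: flag-PGC1a/GCN5 U2OS cells / Input: 7000 cells/well / Compound: single test concentration per compound / Incubation: overnight compound treatment, 37 °C / Technique: AlphaScreen on lysates with anti-acetyl-lysine antibody, acceptor and donor beads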
# Hep G6PC suppr = PGC-1a acetylation activators affecting G6PC expression in hepatocytes. 240 tested, under 10 active. G6PC suppression (normalized activity, % of positive control; higher = more suppression), % at 26 µM. AID 743463. primary mouse hepatocytes, G6PC mRNA qPCR, forskolin. shares compounds with PGC1a Ac signal;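 active means dose curves showing G6PC suppression whose half-maximal dose is at most twice the top valid dose; inconclusive means flat curves with moderate negative activity, or unreliable fits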;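 further: G6PC expression relative to GAPDH housekeeping gene as delta delta Ct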
# PCK1 hep suppr = PGC-1a acetylation activators affecting PCK1 expression in hepatocytes | shares compounds with PGC1a Ac signal | primary mouse hepatocytes, PCK1 mRNA qPCR, forskolin-stimulated | PCK1 expression decrease, unspecified at 26 µM | 230 tested, under 10 active | AID 743465;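 active means compounds lowering PCK1 expression whose fitted half-maximal concentration is at most twice the top tested dose; inconclusive means flat fit with moderate opposite-direction effect, or poor fit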;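 further: higher delta delta Ct means lower PCK1 expression so positive values indicate hits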
# PGC1a hep suppr = hepatocyte PGC-1a expression change via PGC-1a acetylation activation; shares compounds with PGC1a Ac signal; primary mouse hepatocytes, PGC-1a mRNA qPCR, forskolin; top dose 26 µM; max activity (PGC-1a expression decrease), %; 240 tested, under 10 active; AID 743467;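 active means compound lowering PGC-1a expression with fitted half-maximal concentration at most twice its top tested dose; inconclusive means flat curve with moderate opposite-direction effect, or poor fit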
# Hits are given with their value; - = inactive; ? = inconclusive; . = not tested or not shown. Only a sample is shown.
SMILES,PGC1a Ac signal,Hep G6PC suppr,PCK1 hep suppr,PGC1a hep suppr
O=C(c1cc(C2CC2)on1)N1CCCC(N2CCN(c3cccc(C(F)(F)F)c3)CC2)C1 (centres undefined),-,.,.,.
Cc1cccc2cc(CN(Cc3ccc(F)cc3)Cc3nnnn3C3CCCC3)c(=O)[nH]c12,-,.,.,.
Cc1ccc2[nH]cc(C(=O)CN3CCN(c4ccccc4F)CC3)c2c1,-,-,-,-
COC(=O)C(Nc1ccccc1Cl)(c1cc(C)c(O)c(C)c1)C(F)(F)F (centres undefined),68.9,-,-,?
O=C(c1cccc([N+](=O)[O-])c1)N1CCc2ccccc21,-,.,.,.
Cc1ccccc1Cn1cc(NC(=O)c2cc(-c3cccs3)on2)cn1,?,.,-,-
CCCCCOC(=O)Cc1c(O)c2ccccc2n(C)c1=O,-,-,-,-
Cc1ccc(S(=O)(=O)N(Cc2ccc(F)cc2)Cc2ccco2)cc1,70.7,-,-,?
c1ccc(-c2c(-c3ccccc3)n(Cc3ccco3)c3ncnc(NCCCn4ccnc4)c23)cc1,125.5,-,-,-
CN(C)c1ccnc2sc(C(N)=O)c(N)c12,-,.,.,.
COc1ccc(CCNCc2ccc(-c3ccccc3)cc2)cc1OC,-,.,.,.
COc1ccc(CN(C)C[C@H]2Oc3ccc(NC(=O)Cc4cn(C)c5ccccc45)cc3CC(=O)N([C@@H](C)CO)C[C@@H]2C)cc1,-,.,.,.
COC(=O)C(=Cc1ccc(OCc2ccc([N+](=O)[O-])cc2)c(OC)c1)C(=O)OC,-,.,.,.
Cc1nc(C(C)N(C)Cc2nc(-c3ccc4c(c3)OCO4)no2)c(C)s1 (centres undefined),-,.,.,.
O=C(NCc1cccs1)c1ccc(Cl)c(S(=O)(=O)N2CCCC2)c1,?,-,.,?
CN(C)C(=O)C[C@H]1C[C@@H]2c3cc(NC(=O)C4CCOCC4)ccc3O[C@@H]2[C@H](CO)O1,-,.,.,.
